Common to all, as to conditions: stereoisomer not certain
The target of one assay is T1, OR2T33 (Homo sapiens) (UniProt Q8NG76).
T1 sequence (whole entry): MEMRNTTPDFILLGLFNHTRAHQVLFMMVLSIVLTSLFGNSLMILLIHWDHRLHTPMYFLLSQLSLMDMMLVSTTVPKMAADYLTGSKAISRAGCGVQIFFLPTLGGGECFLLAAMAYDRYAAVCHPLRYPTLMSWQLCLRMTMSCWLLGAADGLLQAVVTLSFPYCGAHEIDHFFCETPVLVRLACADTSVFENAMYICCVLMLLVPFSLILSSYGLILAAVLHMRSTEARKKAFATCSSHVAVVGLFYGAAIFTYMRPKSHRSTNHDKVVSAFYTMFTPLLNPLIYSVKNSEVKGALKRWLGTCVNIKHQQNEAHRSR
An outline of the steps: (§1)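 Whether a receptor–molecule pair is responsive (active) rests on the original authors' judgment that its measured signal was statistically different from baseline. Pairs without that judgment are non-responsive (inactive). Sources used varied assay methods, commonly transient luciferase assays in mammalian cell lines.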

In another assay the target is T2, OR2T34 (Homo sapiens) (UniProt Q8NGX1).
T2 sequence (whole entry): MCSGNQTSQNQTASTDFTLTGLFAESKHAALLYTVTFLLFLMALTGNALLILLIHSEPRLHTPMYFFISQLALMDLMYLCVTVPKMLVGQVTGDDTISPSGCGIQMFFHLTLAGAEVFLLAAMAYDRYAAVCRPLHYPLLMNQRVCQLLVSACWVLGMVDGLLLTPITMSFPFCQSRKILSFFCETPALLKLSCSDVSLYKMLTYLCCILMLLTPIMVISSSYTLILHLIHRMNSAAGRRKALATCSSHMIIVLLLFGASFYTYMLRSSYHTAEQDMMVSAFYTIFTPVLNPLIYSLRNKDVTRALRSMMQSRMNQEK
An outline of the steps: as §1

In the next assay the target is T3, OR2T35 (Homo sapiens) (UniProt Q8NGX2).
T3 sequence (whole entry): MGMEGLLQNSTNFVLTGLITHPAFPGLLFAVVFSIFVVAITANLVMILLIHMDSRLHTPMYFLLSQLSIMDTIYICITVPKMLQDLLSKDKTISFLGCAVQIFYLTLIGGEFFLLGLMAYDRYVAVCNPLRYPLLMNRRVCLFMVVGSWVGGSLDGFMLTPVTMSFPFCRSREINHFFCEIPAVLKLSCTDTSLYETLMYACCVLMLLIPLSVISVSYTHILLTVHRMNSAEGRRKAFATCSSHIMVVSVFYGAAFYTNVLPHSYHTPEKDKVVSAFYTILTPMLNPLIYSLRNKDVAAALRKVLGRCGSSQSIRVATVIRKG
An outline of the steps:
as §1

A further assay has as its target T4, OR2T4 (Homo sapiens) (UniProt Q8NH00).
T4 sequence (whole entry): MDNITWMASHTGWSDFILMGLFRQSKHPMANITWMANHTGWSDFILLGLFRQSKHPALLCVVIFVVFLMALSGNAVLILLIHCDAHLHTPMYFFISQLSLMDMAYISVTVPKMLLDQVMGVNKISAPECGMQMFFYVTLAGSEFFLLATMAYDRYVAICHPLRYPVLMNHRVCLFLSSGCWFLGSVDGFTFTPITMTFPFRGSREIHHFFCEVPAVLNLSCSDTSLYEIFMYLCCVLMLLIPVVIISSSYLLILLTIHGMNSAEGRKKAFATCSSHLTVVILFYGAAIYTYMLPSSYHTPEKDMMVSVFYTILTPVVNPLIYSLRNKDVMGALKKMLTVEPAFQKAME
Summed up: as §1

Another assay addresses T5, OR2T5 (Homo sapiens) (UniProt Q6IEZ7).
T5 sequence (whole entry): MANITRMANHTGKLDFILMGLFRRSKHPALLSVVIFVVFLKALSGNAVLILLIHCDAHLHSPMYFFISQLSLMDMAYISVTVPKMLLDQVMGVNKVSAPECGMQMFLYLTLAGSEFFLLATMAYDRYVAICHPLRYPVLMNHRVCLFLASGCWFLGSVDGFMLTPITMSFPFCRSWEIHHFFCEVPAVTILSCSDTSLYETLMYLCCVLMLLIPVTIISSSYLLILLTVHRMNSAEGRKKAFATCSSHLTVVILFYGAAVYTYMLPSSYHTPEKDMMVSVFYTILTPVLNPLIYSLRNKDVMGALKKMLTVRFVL
Summed up:
as §1

In another assay the target is T6, OR2T6 (Homo sapiens) (UniProt Q8NHC8).
T6 sequence (whole entry): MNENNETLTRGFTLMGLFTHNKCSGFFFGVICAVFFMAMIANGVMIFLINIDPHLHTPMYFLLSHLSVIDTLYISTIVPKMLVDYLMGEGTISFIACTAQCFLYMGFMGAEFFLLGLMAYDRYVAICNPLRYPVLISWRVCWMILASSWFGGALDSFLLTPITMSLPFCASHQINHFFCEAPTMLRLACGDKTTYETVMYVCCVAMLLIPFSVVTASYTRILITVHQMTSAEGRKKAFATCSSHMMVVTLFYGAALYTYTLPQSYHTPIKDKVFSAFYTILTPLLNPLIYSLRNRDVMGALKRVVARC
An outline of the steps:
as §1

Another assay deals with T7, OR2T7 (Homo sapiens) (UniProt P0C7T2).
T7 sequence (whole entry): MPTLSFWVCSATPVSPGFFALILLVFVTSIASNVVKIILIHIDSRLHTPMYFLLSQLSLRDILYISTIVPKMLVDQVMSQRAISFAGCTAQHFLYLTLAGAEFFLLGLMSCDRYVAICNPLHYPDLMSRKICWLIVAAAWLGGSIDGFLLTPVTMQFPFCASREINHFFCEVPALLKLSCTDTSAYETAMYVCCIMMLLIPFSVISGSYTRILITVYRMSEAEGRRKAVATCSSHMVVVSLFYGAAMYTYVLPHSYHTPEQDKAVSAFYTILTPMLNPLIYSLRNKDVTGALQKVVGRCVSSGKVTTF
Summed up:
as §1

In the next assay the target is T8, OR2T8 (Homo sapiens) (UniProt A6NH00).
T8 sequence (whole entry): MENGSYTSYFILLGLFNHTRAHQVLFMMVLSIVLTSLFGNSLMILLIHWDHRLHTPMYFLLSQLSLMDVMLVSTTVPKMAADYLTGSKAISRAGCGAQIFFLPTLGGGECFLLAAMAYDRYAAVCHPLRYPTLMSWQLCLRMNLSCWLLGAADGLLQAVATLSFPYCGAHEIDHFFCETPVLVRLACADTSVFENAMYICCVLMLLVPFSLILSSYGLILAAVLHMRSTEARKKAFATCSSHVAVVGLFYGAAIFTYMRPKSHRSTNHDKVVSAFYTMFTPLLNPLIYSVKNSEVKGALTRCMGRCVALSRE
An outline of the steps:
as §1

For the next assay, the target named is T9, OR2V1 (Homo sapiens) (UniProt Q8NHB1).
T9 sequence (whole entry): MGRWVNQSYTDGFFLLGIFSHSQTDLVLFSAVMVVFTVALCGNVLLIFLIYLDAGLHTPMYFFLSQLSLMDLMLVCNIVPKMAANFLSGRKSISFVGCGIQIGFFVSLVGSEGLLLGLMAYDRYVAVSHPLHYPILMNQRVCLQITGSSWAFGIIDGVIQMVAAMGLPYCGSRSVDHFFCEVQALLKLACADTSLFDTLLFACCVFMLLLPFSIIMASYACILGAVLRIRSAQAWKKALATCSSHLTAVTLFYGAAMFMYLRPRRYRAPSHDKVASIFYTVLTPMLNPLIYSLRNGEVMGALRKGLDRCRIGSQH
An outline of the steps: as §1

Another assay concerns the target T10, OR2V2 (Homo sapiens) (UniProt Q96R30).
T10 sequence (whole entry): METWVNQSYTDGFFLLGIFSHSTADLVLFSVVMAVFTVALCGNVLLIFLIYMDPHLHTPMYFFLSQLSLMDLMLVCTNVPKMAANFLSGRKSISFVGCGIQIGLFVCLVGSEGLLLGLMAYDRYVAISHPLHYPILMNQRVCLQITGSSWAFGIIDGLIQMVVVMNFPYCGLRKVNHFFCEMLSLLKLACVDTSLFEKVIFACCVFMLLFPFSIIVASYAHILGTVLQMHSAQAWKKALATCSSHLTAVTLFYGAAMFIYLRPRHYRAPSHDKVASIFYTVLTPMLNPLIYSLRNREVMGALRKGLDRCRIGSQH
Summed up:
as §1

For the next assay, the target named is T11, OR2W1 (Homo sapiens) (UniProt Q9Y3N9).
T11 sequence (whole entry): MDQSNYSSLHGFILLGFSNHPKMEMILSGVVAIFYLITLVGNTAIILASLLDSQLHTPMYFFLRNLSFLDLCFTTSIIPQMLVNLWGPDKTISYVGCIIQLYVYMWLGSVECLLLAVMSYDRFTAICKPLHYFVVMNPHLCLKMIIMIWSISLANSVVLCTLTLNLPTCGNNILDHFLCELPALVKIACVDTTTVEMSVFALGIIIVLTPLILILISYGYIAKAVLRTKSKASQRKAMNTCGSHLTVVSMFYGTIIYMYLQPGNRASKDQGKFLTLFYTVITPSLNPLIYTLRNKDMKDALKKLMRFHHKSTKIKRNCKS
An outline of the steps:
as §1

The next assay deals with T12, OR2T3 R298C.
T12 sequence (whole entry): T2 sequence (whole entry) with H109Y, M202T, T204M, T214A, R239H, R267P, R298C
An outline of the steps:
as §1

A further assay has as its system T13, OR2T3 Y109H.
T13 sequence (whole entry): T2 sequence (whole entry) with M202T, T204M, T214A, R239H, R267P
An outline of the steps:
as §1

The next assay relates to T14, OR2T5 K13R K41M G45E.
T14 sequence (whole entry): T5 sequence (whole entry) with K13R, K41M, G45E
Summed up:
as §1

In the next assay the test system is T15, OR2T5 K13R L134F.
T15 sequence (whole entry): T5 sequence (whole entry) with K13R, L134F
An outline of the steps:
as §1

For another assay, the system named is T16, OR2T6 C23G.
T16 sequence (whole entry): T6 sequence (whole entry) with C23G
An outline of the steps:
as §1

The next assay has as its system T17, OR2T7.
T17 sequence (whole entry): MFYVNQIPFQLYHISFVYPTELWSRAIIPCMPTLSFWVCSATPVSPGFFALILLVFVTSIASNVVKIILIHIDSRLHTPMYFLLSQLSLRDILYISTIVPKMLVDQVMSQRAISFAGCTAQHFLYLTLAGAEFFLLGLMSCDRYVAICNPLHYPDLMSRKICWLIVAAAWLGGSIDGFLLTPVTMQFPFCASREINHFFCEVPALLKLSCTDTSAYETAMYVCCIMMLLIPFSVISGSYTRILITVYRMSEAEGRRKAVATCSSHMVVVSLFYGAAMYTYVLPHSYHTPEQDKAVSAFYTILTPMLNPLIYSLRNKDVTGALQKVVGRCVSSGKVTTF
Summed up:
as §1

In the next assay the test system is T18, OR2W1 G96V.
T18 sequence (whole entry): T11 sequence (whole entry) with G96V
An outline of the steps: as §1

Assay [1] deals with T19, OR2W1.
T19 sequence (whole entry): T11 sequence (whole entry) with D296N
An outline of the steps: as §1

Assay [2] has as its system T20, OR2W1.
T20 sequence (whole entry): T11 sequence (whole entry) with M81V
An outline of the steps:
as §1
The source holds these as a separate data set.

Where a chain is given by its changes, count along the chain named.
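Also: active if original authors judged signal statistically different from baseline.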

As for `CCCCC(S)C(C)CO` (centres undefined), the “odorant receptor agonist call” value in the assay with OR2T33 (Homo sapiens), with OR2T34 (Homo sapiens), with OR2T35 (Homo sapiens), with OR2T4 (Homo sapiens), with OR2T5 (Homo sapiens) and with OR2T6 (Homo sapiens) was “inactive” throughout. Moreover, the “odorant receptor agonist call” value with OR2T7 (Homo sapiens), with OR2T8 (Homo sapiens), with OR2V1 (Homo sapiens), in the assay with OR2V2 (Homo sapiens) and in the assay with OR2W1 (Homo sapiens) was “inactive” in each case.
For the compound `CCC(=O)C=CC1C(C)=CCCC1(C)C` (centres undefined), the “odorant receptor agonist call” value in the assay with OR2T34 (Homo sapiens) is “inactive”.
As for `CC1=C(O)C(=O)C(C)O1` (centres undefined), the “odorant receptor agonist call” value with OR2T3 R298C, in the assay on OR2T3 Y109H, with OR2T33 (Homo sapiens), with OR2T34 (Homo sapiens), with OR2T35 (Homo sapiens) and with OR2T4 (Homo sapiens) was “inactive” throughout. Further, the “odorant receptor agonist call” value with OR2T5 (Homo sapiens), with OR2T5 K13R K41M G45E, in the assay on OR2T5 K13R L134F, in the assay with OR2T6 (Homo sapiens), in the assay on OR2T6 C23G and in the assay with OR2T7 was “inactive” in each case. Besides, the “odorant receptor agonist call” value in the assay with OR2T8 (Homo sapiens), with OR2V1 (Homo sapiens), in the assay with OR2V2 (Homo sapiens), in the assay with OR2W1 (Homo sapiens) and with OR2W1 G96V was “inactive” throughout.
Take `COc1ccc(C)cc1`: in the assay with OR2T34 (Homo sapiens), the “odorant receptor agonist call” value is “inactive”.
For `CCCCCC(=O)C(C)C(C)=O` (centres undefined), the “odorant receptor agonist call” value with OR2T33 (Homo sapiens), with OR2T34 (Homo sapiens), in the assay with OR2T35 (Homo sapiens), with OR2T4 (Homo sapiens), in the assay with OR2T5 (Homo sapiens) and in the assay with OR2T6 (Homo sapiens) was “inactive” throughout. Besides, the “odorant receptor agonist call” value with OR2T7 (Homo sapiens), with OR2T8 (Homo sapiens), with OR2V1 (Homo sapiens), with OR2V2 (Homo sapiens) and with OR2W1 (Homo sapiens) was “inactive” throughout. For the same compound, the “odorant receptor agonist call” value in the assay on OR2W1 [1] and in the assay on OR2W1 [2] was “active” throughout.
Turning to `Cc1occc(=O)c1OC(=O)C(C)C`, the “odorant receptor agonist call” value with OR2T34 (Homo sapiens) was “inactive”.

Source of the values: the M2OR odorant receptor database.
